Assay results from ChEMBL document CHEMBL1123835, “Synthesis and biological properties of actinomycin D chromophoric analogues substituted at the 7-carbon with aziridine and aminopropoxy functions” (1987).
≈ marks a conversion by molar mass, not a printed value. *1 amine or outer side, *2 acyl side, *3 side chain or, on linkers, in order; H or OH if unused. Where a SMILES comes first, the peptide text is derived from it. Bridges are numbered along the chain shown (N, C = ends). Roman numbers before positions name the chains, in order. [ ]: non-standard residue; d: D form. Actinocin(1to9) = Cc1c2oc3c(C)ccc(C(=O)[*:2])c3nc-2c(C(=O)[*:1])c(N)c1=O; NMeV = CN[C@H](C(=O)O)C(C)C; Sar = CNCC(=O)O

Tests used:
[1] = Compound was evaluated for the elevation in temperature (degrees Celsius) for thermal denaturation of DNA.
In short: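 Calf-thymus DNA at 5.2 × 10^-5 M with drug at 2.5 × 10^-5 M in 0.01 M phosphate buffer (pH 7) with 10^-5 M EDTA. Thermal denaturation curves were recorded on a thermoprogrammed spectrophotometer with a quartz cell. ΔTm = Tm of DNA–drug complex minus Tm of DNA, with melting in the 67-85 °C range.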

CCRF-CEM = experiment: In vitro growth inhibition of CCRF-CEM (Human leukemic lymphoblastic) cell; type: functional; settings: read-out: ID50 (the source's name)
In short: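 Human CCRF-CEM lymphoblastic leukemia cells were grown in continuous spinner (suspension) culture in log phase. Compounds were dissolved in Me2SO/saline, with under 1% Me2SO in the final medium. ID50 (ng/mL) is the concentration giving 50% growth inhibition at 48 h, averaged over three experiments.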

B16 = experiment: compound was evaluated in vitro for growth inhibition of B16 (Murine melanoma cell line) cell; type: functional; settings: Mus musculus, read-out: ID50 (the source's name)
In short: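 Murine B16 melanoma cells were grown as a monolayer culture in log-phase growth. Compounds were dissolved in Me2SO/saline, with under 1% Me2SO in the final growth medium. ID50 (ng/mL) is the concentration giving 50% growth inhibition after 48 h, averaged over three experiments.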

[2] = Compound was evaluated for the elevation in temperature (degrees Centigrade) for thermal denaturation of DNA

| Structure (SMILES) | Change in Tm [1] | IC50 (CCRF-CEM) [µg/mL] | IC50 (B16) [µg/mL] | Change in Tm [2] |
| --- | --- | --- | --- | --- |
| Cc1c2oc3c(C)c(OCC(C)N)cc(C(=O)NC4C(=O)N[C@H](C(C)C)C(=O)N5CCC[C@H]5C(=O)N(C)CC(=O)N(C)[C@@H](C(C)C)C(=O)O[C@H]4C)c3nc-2c(C(=O)NC2C(=O)N[C@H](C(C)C)C(=O)N3CCC[C@H]3C(=O)N(C)CC(=O)N(C)[C@@H](C(C)C)C(=O)O[C@H]2C)c(N)c1=O (some centres not stated) | 4.8 | 0.06 (≈ 0.0452 µM) | 0.055 (≈ 0.0414 µM) |  |
| Cc1c2oc3c(C)ccc(C(=O)N[C@@H]4C(=O)N[C@H](C(C)C)C(=O)N5CCC[C@H]5C(=O)N(C)CC(=O)N(C)[C@@H](C(C)C)C(=O)O[C@@H]4C)c3nc-2c(C(=O)N[C@@H]2C(=O)N[C@H](C(C)C)C(=O)N3CCC[C@H]3C(=O)N(C)CC(=O)N(C)[C@@H](C(C)C)C(=O)O[C@@H]2C)c(N)c1=O [DACTINOMYCIN] (I: T[dV]P[Sar][NMeV] / II: T[dV]P[Sar][NMeV]; ester I:1-I:C, II:1-II:C; linker I:N-II:N via Actinocin(1to9)) | 8 | 0.013 (≈ 0.0104 µM) | 0.0033 (≈ 0.00263 µM) |  |
| C=CCOc1cc(C(=O)NC2C(=O)N[C@H](C(C)C)C(=O)N3CCC[C@H]3C(=O)N(C)CC(=O)N(C)[C@@H](C(C)C)C(=O)O[C@H]2C)c2nc3c(C(=O)NC4C(=O)N[C@H](C(C)C)C(=O)N5CCC[C@H]5C(=O)N(C)CC(=O)N(C)[C@@H](C(C)C)C(=O)O[C@H]4C)c(N)c(=O)c(C)c-3oc2c1C (some centres not stated) | 6.8 | > 0.75 | > 1 |  |
| Cc1c2oc3c(C)c(OCC4CN4)cc(C(=O)NC4C(=O)N[C@H](C(C)C)C(=O)N5CCC[C@H]5C(=O)N(C)CC(=O)N(C)[C@@H](C(C)C)C(=O)O[C@H]4C)c3nc-2c(C(=O)NC2C(=O)N[C@H](C(C)C)C(=O)N3CCC[C@H]3C(=O)N(C)CC(=O)N(C)[C@@H](C(C)C)C(=O)O[C@H]2C)c(N)c1=O (some centres not stated) |  | 0.076 (≈ 0.0573 µM) | 0.11 (≈ 0.0829 µM) | 2.8 |
